Laboratory results taken from paper PMC4887451 (Natural product communications, 2015).
Converted amounts (≈) assume the structure as drawn. One block for each molecule: values may come before it.

Legend:
Format in all cases: cell-based
[1] = tested on: Candida glabrata ATCC 90030; experiment: antifungal screening; details: Nakaseomyces glabratus, ATCC90030, read-out: IC50 against Candida glabrata
Method in brief: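 Tested alongside C. albicans ATCC 90028, C. krusei ATCC 6258, Cryptococcus neoformans ATCC 90113 and Aspergillus fumigatus ATCC 204305, following a previously described procedure. IC50 derived by curve fitting. Amphotericin B was the positive control.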

[2] = tested on: chloroquine-sensitive (D6) Plasmodium falciparum; experiment: antiplasmodial screening by plasmodial LDH activity, D6 strain; details: for selectivity index (SI), ratio of VERO IC50 to D6 IC50: VERO mammalian cell line
[3] = tested on: chloroquine-resistant (W2) Plasmodium falciparum; experiment: antiplasmodial screening by plasmodial LDH activity, W2 strain; details: for selectivity index (SI), ratio of VERO IC50 to W2 IC50: VERO mammalian cell line
[4] = tested on: Trypanosoma brucei brucei; experiment: antitrypanosomal Alamar Blue assay on Trypanosoma brucei trypomastigotes
Method in brief: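 Trypomastigote cultures of T. brucei brucei exposed to test compound, with viability read by Alamar Blue. DFMO served as positive control.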

SMILES: O=c1c(O)c(-c2ccc(O)c(O)c2)oc2cc(O)cc(O)c12 [Compound 16, quercetin]
IC50 [1]: 8.66 µg/mL (≈ 28.7 µM)

SMILES: CCN(CC)CCCC(C)Nc1ccnc2cc(Cl)ccc12 (centres unmarked) [chloroquine, reference compound]
selectivity index (SI), ratio of VERO IC50 to D6 IC50 [2]: > 9
selectivity index (SI), ratio of VERO IC50 to W2 IC50 [3]: > 2.1

IC50 against chloroquine-sensitive (D6) Plasmodium falciparum ([2]; plasmodial LDH activity): 3.29 µg/mL (≈ 6.2 µM)
IC50 against chloroquine-resistant (W2) Plasmodium falciparum ([3]; plasmodial LDH activity): 4.53 µg/mL (≈ 8.54 µM)
SMILES: COC(=O)C1(O)CC(O)C(OC(=O)/C=C/c2ccc(O)c(O)c2)C(OC(=O)/C=C/c2ccc(O)c(O)c2)C1 (centres unmarked) [Compound 20, 4,5-dicaffeoyl quinic acid methyl ester]
selectivity index (SI), ratio of VERO IC50 to D6 IC50 [2]: > 1.4
selectivity index (SI), ratio of VERO IC50 to W2 IC50 [3]: > 1

IC50 [1]: 0.34 µg/mL (≈ 0.368 µM)
SMILES: C[C@@H]1[C@H](O)[C@@H](C)/C=C/C=C/C=C/C=C/C=C/C=C/C=C/[C@H](O[C@@H]2O[C@H](C)[C@@H](O)[C@H](N)[C@@H]2O)C[C@@H]2O[C@](O)(C[C@@H](O)C[C@@H](O)[C@H](O)CC[C@@H](O)C[C@@H](O)CC(=O)O[C@H]1C)C[C@H](O)[C@H]2C(=O)O [AMB, amphotericin B, reference compound]

SMILES: NCCCC(N)(C(=O)O)C(F)F (centres unmarked) [DFMO, difluoromethylornithine, reference compound]
IC50, trypanocidal activity against Trypanosoma brucei brucei [4]: 2.30 µg/mL (≈ 12.6 µM)
IC90, trypanocidal activity against Trypanosoma brucei brucei [4]: 5.20 µg/mL (≈ 28.5 µM)

SMILES: C[C@@H]1O[C@@H](Oc2cc(O)c3c(=O)c(O)c(-c4ccc(O)c(O)c4)oc3c2)[C@H](O)[C@H](O)[C@H]1O [Compound 15, quercetin-7-O-α-L-rhamnopyranoside]
IC50, trypanocidal activity against Trypanosoma brucei brucei [4]: 9.02 µg/mL (≈ 20.1 µM)
IC90, trypanocidal activity against Trypanosoma brucei brucei [4]: > 10 µg/mL

SMILES: C=C[C@]1(C)CC[C@H](C(C)(C)O[C@@H]2O[C@H](CO[C@@H]3OC[C@@H](O)[C@H](O)[C@H]3O)[C@@H](O)[C@H](O)[C@H]2O)O1 (relative stereo) [Compound 9, (3S, 6R) cis-linalool 3,6 oxide, O-β-D-xylopyranosyl-(1″→6′)-β-D-glucopyranoside]
IC50, trypanocidal activity against Trypanosoma brucei brucei [4]: 8.18 µg/mL (≈ 17.6 µM)
IC90, trypanocidal activity against Trypanosoma brucei brucei [4]: > 10 µg/mL
